These results are taken from ChEMBL document CHEMBL3124926, “Identification of highly efficacious glucocorticoid receptor agonists with a potential for reduced clinical bone side effects” (J Med Chem, 2014).

Series [1] concerns Mus musculus. Nature of the series: Toxicity in collagen-induced B10.RIII mouse arthritis model assessed as change in AUC at 100 mg/kg, po qd for 35 days relative to 30% cremophor-treated control. It counts as organism-based. The arrangement: dose 100 mg/kg, route oral. As to conditions: in vivo, 840 h. In outline:
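Female B10.RIII mice were immunized with porcine type II collagen in complete Freund's adjuvant, enrolled at arthritis onset (10/group), and dosed orally once daily for five weeks in 30% cremophor vehicle. Four paws were scored 1–4 (max 16), as AUC. Serum biomarkers were taken at day 35. Femur cortical thickness was measured by microCT in non-immunized, age-matched mice dosed identically.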

The next series has as its system Rattus norvegicus. Kind of series: Clearance in rat at 2 mg/kg, iv and 30 mg/kg, po. The class given is ADME, organism-based. As to conditions: in vivo. In outline: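 Rat PK: 2 mg/kg iv in 80/20 PEG/water and 30 mg/kg po in 80/18/2 PEG/water/Tween.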
In series [2] the test system is Mus musculus. Nature of the series: Toxicity in collagen-induced B10.RIII mouse arthritis model assessed as change in triglyceride level at 100 mg/kg, po qd for 35 days relative to 1% methylcellulose-treated control. The class given is organism-based. Also noted: dose 100 mg/kg, route oral. As to conditions: in vivo, 840 h. In outline: (§1)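 Female B10.RIII mice were immunized at 12–15 weeks with porcine type II collagen emulsified in complete Freund's adjuvant (100 μg intradermal, tail base). Animals were enrolled at first arthritis signs, 10 per group, and dosed orally once daily for five weeks in 1% methylcellulose. Paws were scored 1–4 each (max 16), with AUC taken. Serum was collected at day 35. Femur cortical thickness was measured by microCT in non-immunized, age-matched mice given the same dosing.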

In series [3] the test system is Mus musculus. Kind of series: Toxicity in collagen-induced B10.RIII mouse arthritis model assessed as change in AUC at 100 mg/kg, po qd for 35 days relative to 1% methylcellulose-treated control. The class given is organism-based. The arrangement: dose 100 mg/kg, route oral. As to conditions: in vivo, 840 h. In outline: as §1

On to `Cc1ccc(F)cc1C(C)(C)C[C@@](O)(Cc1cc2nnccc2[nH]1)C(F)(F)F`, for which the Activity in the series with Mus musculus [1] was -53%. In addition, the CL in the series with Rattus norvegicus is on record as over 100%.

Take `Cc1ccc(F)cc1C(C)(C)C[C@@](O)(Cc1cc2ncncc2[nH]1)C(F)(F)F`: the results for the Activity in the series on Mus musculus [2] and with Mus musculus [3] were -14% and -57%, respectively.
